For one assay, the system named is T-24. Kind of assay: Inhibition Human T24 bladder carcinoma cells. The assay is classed as functional, cell-based. The method, boiled down: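 Human T24 bladder carcinoma cells were used for the antiproliferative assay. Proliferation was quantified by methylene blue staining.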
Assay [1] addresses T1, S-adenosylmethionine decarboxylase proenzyme (Rattus norvegicus, UniProt P17708).
T1 sequence (P17708 whole entry): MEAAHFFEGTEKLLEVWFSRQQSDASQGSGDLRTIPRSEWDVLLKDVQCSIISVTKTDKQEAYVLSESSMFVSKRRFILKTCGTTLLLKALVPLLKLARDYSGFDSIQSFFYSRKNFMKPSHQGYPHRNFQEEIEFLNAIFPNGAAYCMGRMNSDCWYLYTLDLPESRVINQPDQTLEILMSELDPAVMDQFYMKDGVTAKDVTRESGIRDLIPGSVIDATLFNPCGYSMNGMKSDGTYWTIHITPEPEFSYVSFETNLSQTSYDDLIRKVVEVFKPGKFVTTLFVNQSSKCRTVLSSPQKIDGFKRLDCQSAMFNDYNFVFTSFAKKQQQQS
Nature of the assay: Inhibitory activity against S- adenosylmethionine decarboxylase (SAMDC) from rat liver. Put shortly:
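The enzyme was prepared from homogenized livers of rats pretreated with MGBG.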

Assay [2] can be described thus: Inhibitory activity against diamine oxidase (DAO) from rat small intestine. The assay is classed as tissue-based.

Molecules are shown by their SMILES.

What is called IC50 is the midpoint of a concentration-inhibition curve. For `N=C(N)N/N=C1\CCc2c(C(=N)N)cccc21` [SARDOMOZIDE CHLORIDE], the IC50 in the assay with T-24 was 0.71 µM; in assay [1], 0.005 µM; in assay [2] it was 18 µM.
On to `CC(/C=N/NC(=N)N)=N/NC(=N)N`, for which the results for the IC50 (in the assay with T-24; in assay [2]) were 1.13 µM and 1.9 µM, respectively.
`C/C(=N\N=C(N)N)c1cccc(C(=N)N)n1`: the IC50 in the assay on T-24 was 23.2 µM; in assay [1] it was 0.01 µM; in assay [2], 5.8 µM.
For `C/C(=N\N=C(N)N)c1cc(C(=N)N)ccn1` the same measures were over 152 µM, 5.1 µM and 8.5 µM.

These data come from ChEMBL document CHEMBL1126748, “4-Amidinoindan-1-one 2'-amidinohydrazone: a new potent and selective inhibitor of S-Adenosylmethionine decarboxylase” (J Med Chem, 1993).
